{"source": "ChEMBL document CHEMBL5649170", "about": "“Sustained microglial depletion with CSF1R inhibitor impairs parenchymal plaque development in an Alzheimer's disease model” (Nat Commun, 2019)", "key": {"[1]": {"tested_on": "Brain", "assay": "Drug penetration in mouse brain", "assay_type": "ADME, tissue-based", "conditions": "in vivo"}, "[2]": {"assay": "Inhibition of BCR-CSF1R (unknown origin) expressed in mouse BaF3 cells assessed as inhibition of IL3-dependent cell proliferation incubated for 3 days by ATPlite 1step Luminescence Assay reagent based assay", "conditions": "Homo sapiens, BaF3, 72 h"}, "[3]": {"assay": "Dissociation constant, pKa of compound", "assay_type": "physicochemical"}, "[4]": {"assay": "Inhibition of BCR-KIT (unknown origin) expressed in mouse BaF3 cells assessed as inhibition of BCR-KIT dependent cell proliferation incubated for 3 days by ATPlite 1step Luminescence Assay reagent based assay", "conditions": "Homo sapiens, BaF3, 72 h"}, "[5]": {"assay": "Drug concentration in 5XFAD mouse plasma at 600 ppm administered as rodent chow starting from 1.5 months and measured after 5 months", "assay_type": "ADME, cell-free", "conditions": "route po, time 3.5 months", "in_short": "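WT or 5xFAD mice were fed PLX3397 in AIN-76A chow at 600 ppm or 75 ppm from 1.5 to 5 months of age. Terminal brain and plasma drug concentrations were determined at study end.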"}, "[6]": {"assay": "Inhibition of BCR-KIT (unknown origin) expressed in mouse BaF3 cells assessed as inhibition of IL3 dependent cell proliferation incubated for 3 days by ATPlite 1step Luminescence Assay reagent based assay", "conditions": "Homo sapiens, BaF3, 72 h"}, "[7]": {"assay": "Inhibition of BCR-CSF1R (unknown origin) expressed in mouse BaF3 cells assessed as inhibition of BCR-CSF1R dependent cell proliferation incubated for 3 days by ATPlite 1step Luminescence Assay reagent based assay", "conditions": "Homo sapiens, BaF3, 72 h"}, "[8]": {"assay": "Permeability in human Caco-2 cells", "assay_type": "ADME, cell-based", "conditions": "read-out: permeability"}, "[9]": {"assay": "Octanol to water partition coefficient, logD of the compound", "assay_type": "physicochemical"}, "[10]": {"molecular_target": "Serine/threonine-protein kinase Nek1 (Homo sapiens, UniProt Q96PY6)", "sequence (Q96PY6 whole entry)": "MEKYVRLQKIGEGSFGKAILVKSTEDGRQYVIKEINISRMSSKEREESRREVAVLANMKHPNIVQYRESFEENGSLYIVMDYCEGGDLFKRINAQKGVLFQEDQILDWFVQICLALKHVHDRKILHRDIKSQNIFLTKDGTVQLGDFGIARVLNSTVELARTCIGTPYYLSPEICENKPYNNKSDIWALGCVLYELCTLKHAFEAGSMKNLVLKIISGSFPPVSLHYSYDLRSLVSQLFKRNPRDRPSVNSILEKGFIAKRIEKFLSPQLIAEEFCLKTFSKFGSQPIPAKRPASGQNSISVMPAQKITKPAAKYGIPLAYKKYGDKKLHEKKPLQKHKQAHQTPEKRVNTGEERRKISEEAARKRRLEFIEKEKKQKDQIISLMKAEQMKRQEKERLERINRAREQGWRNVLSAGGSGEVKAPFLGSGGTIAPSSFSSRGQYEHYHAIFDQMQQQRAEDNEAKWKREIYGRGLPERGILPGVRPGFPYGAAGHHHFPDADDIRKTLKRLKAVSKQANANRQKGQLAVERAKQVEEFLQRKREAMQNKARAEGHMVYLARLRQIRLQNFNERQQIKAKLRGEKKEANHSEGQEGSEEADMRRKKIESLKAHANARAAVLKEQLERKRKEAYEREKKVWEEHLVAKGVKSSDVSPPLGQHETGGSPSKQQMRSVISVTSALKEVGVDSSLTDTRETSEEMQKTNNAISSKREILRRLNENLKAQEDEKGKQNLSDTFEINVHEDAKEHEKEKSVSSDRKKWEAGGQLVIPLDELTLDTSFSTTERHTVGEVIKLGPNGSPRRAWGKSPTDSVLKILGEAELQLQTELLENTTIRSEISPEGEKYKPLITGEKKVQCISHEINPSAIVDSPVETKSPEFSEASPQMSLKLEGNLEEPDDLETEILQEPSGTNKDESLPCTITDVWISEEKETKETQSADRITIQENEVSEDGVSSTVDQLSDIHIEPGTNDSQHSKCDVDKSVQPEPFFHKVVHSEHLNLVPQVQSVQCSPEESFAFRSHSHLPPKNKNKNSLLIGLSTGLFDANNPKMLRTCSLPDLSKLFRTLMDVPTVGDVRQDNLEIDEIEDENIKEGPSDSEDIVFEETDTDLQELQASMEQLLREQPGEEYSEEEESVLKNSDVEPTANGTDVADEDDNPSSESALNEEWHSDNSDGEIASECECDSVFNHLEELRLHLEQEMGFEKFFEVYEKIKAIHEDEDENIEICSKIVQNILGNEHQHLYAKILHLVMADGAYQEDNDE", "assay": "Inhibition of NEK1 (unknown origin)"}, "[11]": {"molecular_target": "Ephrin type-A receptor 2 (Homo sapiens, UniProt P29317)", "sequence (P29317 whole entry)": "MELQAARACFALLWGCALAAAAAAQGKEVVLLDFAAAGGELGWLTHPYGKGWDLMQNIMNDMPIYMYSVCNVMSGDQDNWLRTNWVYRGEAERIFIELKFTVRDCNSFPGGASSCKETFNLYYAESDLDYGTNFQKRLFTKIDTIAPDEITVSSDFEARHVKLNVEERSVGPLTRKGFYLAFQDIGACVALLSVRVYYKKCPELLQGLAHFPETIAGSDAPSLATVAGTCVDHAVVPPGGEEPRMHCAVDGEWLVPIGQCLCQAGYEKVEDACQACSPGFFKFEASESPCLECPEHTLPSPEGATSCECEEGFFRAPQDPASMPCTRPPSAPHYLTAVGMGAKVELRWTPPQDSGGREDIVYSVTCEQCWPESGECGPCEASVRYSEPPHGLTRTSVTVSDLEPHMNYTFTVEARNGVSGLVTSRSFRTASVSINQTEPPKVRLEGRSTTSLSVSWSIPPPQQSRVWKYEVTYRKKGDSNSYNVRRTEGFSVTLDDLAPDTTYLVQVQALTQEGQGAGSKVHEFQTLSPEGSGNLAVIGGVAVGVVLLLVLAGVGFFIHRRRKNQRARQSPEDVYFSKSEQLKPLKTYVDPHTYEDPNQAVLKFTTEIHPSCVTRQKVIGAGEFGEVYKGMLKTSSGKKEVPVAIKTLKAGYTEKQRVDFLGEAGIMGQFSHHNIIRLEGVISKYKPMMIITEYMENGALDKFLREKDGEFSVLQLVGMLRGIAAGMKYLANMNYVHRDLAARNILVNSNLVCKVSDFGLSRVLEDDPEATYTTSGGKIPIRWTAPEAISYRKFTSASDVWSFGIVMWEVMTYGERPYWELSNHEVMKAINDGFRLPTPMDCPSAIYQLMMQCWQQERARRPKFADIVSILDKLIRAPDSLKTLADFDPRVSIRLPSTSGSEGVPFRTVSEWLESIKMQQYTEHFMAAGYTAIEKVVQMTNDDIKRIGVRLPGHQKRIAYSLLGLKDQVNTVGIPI", "assay": "Inhibition of EPHA2 (unknown origin)"}, "[12]": {"molecular_target": "Serine/threonine-protein kinase PAK 5 (Homo sapiens, UniProt Q9P286)", "sequence (Q9P286 whole entry)": "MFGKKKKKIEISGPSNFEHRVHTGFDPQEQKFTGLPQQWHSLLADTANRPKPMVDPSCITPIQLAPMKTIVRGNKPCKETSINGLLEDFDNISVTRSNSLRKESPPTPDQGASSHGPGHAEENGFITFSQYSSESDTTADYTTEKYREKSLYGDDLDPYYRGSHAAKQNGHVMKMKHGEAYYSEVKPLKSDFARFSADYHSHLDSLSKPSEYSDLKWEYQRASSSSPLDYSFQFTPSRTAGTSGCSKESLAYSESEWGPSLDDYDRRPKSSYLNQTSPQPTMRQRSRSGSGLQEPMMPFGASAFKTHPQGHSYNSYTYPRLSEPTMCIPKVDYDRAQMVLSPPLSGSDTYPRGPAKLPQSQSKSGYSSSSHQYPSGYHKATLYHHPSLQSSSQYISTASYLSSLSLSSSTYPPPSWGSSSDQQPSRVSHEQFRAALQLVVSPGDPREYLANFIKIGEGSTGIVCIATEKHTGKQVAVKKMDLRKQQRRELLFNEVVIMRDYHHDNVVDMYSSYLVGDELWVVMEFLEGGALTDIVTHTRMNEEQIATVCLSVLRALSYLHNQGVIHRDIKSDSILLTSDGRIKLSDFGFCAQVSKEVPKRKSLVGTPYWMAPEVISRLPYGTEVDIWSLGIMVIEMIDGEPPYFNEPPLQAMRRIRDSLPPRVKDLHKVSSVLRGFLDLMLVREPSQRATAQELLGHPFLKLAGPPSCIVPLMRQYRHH", "assay": "Inhibition of PAK7 (unknown origin)"}, "[13]": {"molecular_target": "Ephrin type-B receptor 2 (Homo sapiens, UniProt P29323)", "assay": "Inhibition of EPHB2 (unknown origin)"}, "[14]": {"tested_on": "Mus musculus", "assay": "Effect on APP processing pathway in 5XFAD mouse assessed as PEN2 protein signal intensity in cortex at 1200 ppm administered as rodent starting from 1.5 months and measured after 7 months (reference value: 13.636 to 217.511 %)", "assay_type": "functional", "conditions": "route po, time 5.5 months, 4015 h"}, "[15]": {"assay": "Effect on Ctsz gene expression in wild type mouse hippocampus at 1200 ppm administered as rodent chow starting from 1.5 months and measured after 7 months by RNA-Seq analysis (reference value: 13.821 to 22.84 RPKM)", "assay_type": "functional", "conditions": "route po, time 5.5 months, 4015 h"}, "[16]": {"molecular_target": "Mitogen-activated protein kinase 13 (Homo sapiens, UniProt O15264)", "sequence (O15264 whole entry)": "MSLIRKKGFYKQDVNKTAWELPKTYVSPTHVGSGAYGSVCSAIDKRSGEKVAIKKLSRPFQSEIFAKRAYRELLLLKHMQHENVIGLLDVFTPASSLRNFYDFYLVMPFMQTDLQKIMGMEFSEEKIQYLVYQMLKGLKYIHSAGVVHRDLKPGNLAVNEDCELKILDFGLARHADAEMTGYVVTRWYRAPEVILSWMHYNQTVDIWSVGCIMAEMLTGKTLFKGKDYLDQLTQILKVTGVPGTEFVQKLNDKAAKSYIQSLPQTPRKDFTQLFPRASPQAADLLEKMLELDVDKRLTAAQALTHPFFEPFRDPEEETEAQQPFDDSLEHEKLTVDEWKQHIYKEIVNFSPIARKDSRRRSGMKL", "assay": "Inhibition of MAPK13 (unknown origin)"}, "[17]": {"assay": "Effect on St8sia5 gene expression in wildtype mouse hippocampus assessed as percent change in Reads Per kilo base per Million mapped reads at 1200 ppm administered as rodent chow starting from 1.5 months and measured after 7 months by RNA-Seq analysis (reference value: 83.570 to 112.150 %)", "assay_type": "functional", "conditions": "route po, time 5.5 months, 4015 h"}, "[18]": {"molecular_target": "Protein-tyrosine kinase 2-beta (Homo sapiens, UniProt Q14289)", "assay": "Inhibition of PTK2B (unknown origin)"}, "[19]": {"assay": "AUC (0 to infinity) in dog at 1.00 mg/kg, iv administered as single dose", "assay_type": "ADME, organism-based, Canis lupus familiaris", "conditions": "in vivo"}, "[20]": {"molecular_target": "Aurora kinase B (Homo sapiens, UniProt Q96GD4)", "sequence (Q96GD4 whole entry)": "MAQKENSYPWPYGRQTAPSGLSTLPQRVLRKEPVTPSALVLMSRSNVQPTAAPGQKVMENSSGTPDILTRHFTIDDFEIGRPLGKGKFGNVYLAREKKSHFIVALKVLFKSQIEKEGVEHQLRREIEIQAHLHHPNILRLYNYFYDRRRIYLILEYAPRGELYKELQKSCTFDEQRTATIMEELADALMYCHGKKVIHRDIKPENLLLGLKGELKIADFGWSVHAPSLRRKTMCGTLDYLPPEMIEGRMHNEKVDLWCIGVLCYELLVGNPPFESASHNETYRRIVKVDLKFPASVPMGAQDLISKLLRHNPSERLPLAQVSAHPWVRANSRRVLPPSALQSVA", "assay": "Inhibition of AURKB (unknown origin)"}, "[21]": {"molecular_target": "Cyclin-dependent kinase 1/cyclin B1 (Homo sapiens, UniProt P06493)", "sequence (P06493 whole entry)": "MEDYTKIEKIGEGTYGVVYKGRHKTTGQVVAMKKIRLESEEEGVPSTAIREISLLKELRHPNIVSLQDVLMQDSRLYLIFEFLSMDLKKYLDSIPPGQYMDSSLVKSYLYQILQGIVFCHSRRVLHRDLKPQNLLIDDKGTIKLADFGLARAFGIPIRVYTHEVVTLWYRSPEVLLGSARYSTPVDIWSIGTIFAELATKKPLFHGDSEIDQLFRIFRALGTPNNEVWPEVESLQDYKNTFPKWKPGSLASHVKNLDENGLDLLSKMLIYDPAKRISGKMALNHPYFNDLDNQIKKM", "sequence (P14635 whole entry, further chain)": "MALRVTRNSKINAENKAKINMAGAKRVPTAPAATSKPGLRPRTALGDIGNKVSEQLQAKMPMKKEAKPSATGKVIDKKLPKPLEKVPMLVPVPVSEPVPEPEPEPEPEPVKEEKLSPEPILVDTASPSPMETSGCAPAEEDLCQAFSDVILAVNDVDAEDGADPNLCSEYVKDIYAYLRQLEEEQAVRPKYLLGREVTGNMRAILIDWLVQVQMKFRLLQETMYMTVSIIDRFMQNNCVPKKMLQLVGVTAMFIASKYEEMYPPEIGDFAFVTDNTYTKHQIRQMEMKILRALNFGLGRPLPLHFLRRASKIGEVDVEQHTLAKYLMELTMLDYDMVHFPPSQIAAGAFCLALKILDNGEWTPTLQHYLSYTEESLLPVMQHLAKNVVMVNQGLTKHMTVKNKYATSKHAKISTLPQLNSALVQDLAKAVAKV", "assay": "Inhibition of CDK1/CyclinB (unknown origin)", "assay_type": "protein-complex assay"}, "[22]": {"molecular_target": "Homeodomain-interacting protein kinase 4 (Homo sapiens, UniProt Q8NE63)", "assay": "Inhibition of HIPK4 (unknown origin)"}, "[23]": {"tested_on": "Mus musculus", "assay": "Effect on APP processing pathway in wildtype mouse assessed as ADAM10 protein signal intensity in cortex at 1200 ppm administered as rodent starting from 1.5 months and measured after 7 months (reference value: 37.275 to 230.211 %)", "assay_type": "functional", "conditions": "route po, time 5.5 months, 4015 h"}, "[24]": {"tested_on": "Mus musculus", "assay": "Prevention of Tgfb1 gene upregulation in 5XFAD mouse hippocampus at 1200 ppm administered as rodent chow starting from 1.5 months and measured after 7 months by Nanostring analysis", "assay_type": "functional, tissue-based", "conditions": "route po, time 5.5 months"}, "[25]": {"molecular_target": "Serine/threonine-protein kinase PAK 2 (Homo sapiens, UniProt Q13177)", "sequence (Q13177 whole entry)": "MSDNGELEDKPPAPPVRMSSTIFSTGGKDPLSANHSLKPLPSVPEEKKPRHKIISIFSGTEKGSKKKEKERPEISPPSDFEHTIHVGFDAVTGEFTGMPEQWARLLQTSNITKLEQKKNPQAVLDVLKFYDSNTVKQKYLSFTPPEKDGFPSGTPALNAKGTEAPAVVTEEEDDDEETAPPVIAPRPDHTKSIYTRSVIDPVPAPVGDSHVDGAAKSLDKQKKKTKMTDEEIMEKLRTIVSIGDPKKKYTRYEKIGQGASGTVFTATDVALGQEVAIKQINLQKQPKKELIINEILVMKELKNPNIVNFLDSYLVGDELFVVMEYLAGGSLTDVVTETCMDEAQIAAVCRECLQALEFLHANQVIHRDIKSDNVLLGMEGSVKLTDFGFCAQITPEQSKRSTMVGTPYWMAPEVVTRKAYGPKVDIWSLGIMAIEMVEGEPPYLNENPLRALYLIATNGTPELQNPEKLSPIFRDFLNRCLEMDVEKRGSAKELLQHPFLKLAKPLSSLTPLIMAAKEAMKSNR", "assay": "Inhibition of PAK2 (unknown origin)"}, "[26]": {"tested_on": "Mus musculus", "assay": "Antialzheimer activity in 5XFAD mouse assessed as amyloidbeta38 level in detergent soluble thalamus fraction measured per microgram protein at 1200 ppm administered as rodent chow starting from 1.5 months and measured after 7 months by ELISA (reference value: 0 to 0.010 pg)", "assay_type": "functional", "conditions": "route po, time 5.5 months, 4015 h", "in_short": "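PLX5622 at 1200 ppm in chow given to 5xFAD mice from 1.5 months to 4 or 7 months of age; cortex and thalamus homogenized in TPER (detergent-soluble), pellets re-homogenized in 70% formic acid and spun 100,000 g, 1 h, 4 °C (insoluble); protein by Bradford/Lowry; Aβ species measured by Meso Scale electrochemiluminescence immunoassay, normalized to protein; n = 7–8 per group at 7 months.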"}}, "note": "Calls of active or inactive are those of the source. The rule behind the calls is not given here."}
{"compound": "FC(F)(F)c1ccc(CNc2ccc(Cc3c[nH]c4ncc(Cl)cc34)cn2)cn1", "note": "[PEXIDARTINIB]", "values": [{"measurement": "Drug uptake", "setting": "[1]", "result": "~ 5%"}, {"measurement": "IC50", "setting": "[2]", "result": "> 10", "unit": "µM"}, {"measurement": "pKa", "setting": "[3]", "result": 5.2}, {"measurement": "IC50", "setting": "[4]", "result": 0.11, "unit": "µM"}, {"measurement": "concentration at 2555 h", "setting": "[5]", "result": 158, "unit": "µM"}, {"measurement": "IC50", "setting": "[6]", "result": "> 10", "unit": "µM"}, {"measurement": "IC50", "setting": "[7]", "result": 0.009, "unit": "µM"}, {"measurement": "Papp", "setting": "[8]", "result": 1.4, "unit": "×10⁻⁶ cm/s"}, {"measurement": "logD", "setting": "[9]", "result": 3.35}]}
{"compound": "COc1ncc(F)cc1CNc1ccc(Cc2c[nH]c3ncc(C)cc23)c(F)n1", "note": "[PLX-5622]", "values": [{"measurement": "IC50", "setting": "[10]", "result": "> 1", "unit": "µM"}, {"measurement": "IC50", "setting": "[11]", "result": "> 1", "unit": "µM"}, {"measurement": "Drug uptake", "setting": "[1]", "result": "~ 20%"}, {"measurement": "IC50", "setting": "[12]", "result": "> 1", "unit": "µM"}, {"measurement": "IC50", "setting": "[13]", "result": "> 1", "unit": "µM"}, {"measurement": "Activity", "setting": "[14]", "result": 7.565, "unit": "%"}, {"measurement": "Activity", "setting": "[15]", "result": 14.33, "unit": "RPKM"}, {"measurement": "IC50", "setting": "[16]", "result": "> 1", "unit": "µM"}, {"measurement": "IC50", "setting": "[2]", "result": "> 10", "unit": "µM"}, {"measurement": "Activity", "setting": "[17]", "result": 65.471, "unit": "%"}, {"measurement": "IC50", "setting": "[18]", "result": "> 1", "unit": "µM"}, {"measurement": "pKa", "setting": "[3]", "result": 4.14}, {"measurement": "IC50", "setting": "[4]", "result": 2.7, "unit": "µM"}, {"measurement": "AUC(0-inf)", "setting": "[19]", "result": 6230, "unit": "ng·h/mL"}, {"measurement": "IC50", "setting": "[6]", "result": "> 10", "unit": "µM"}, {"measurement": "IC50", "setting": "[20]", "result": "> 1", "unit": "µM"}, {"measurement": "IC50", "setting": "[21]", "result": "> 1", "unit": "µM"}, {"measurement": "IC50", "setting": "[22]", "result": "> 1", "unit": "µM"}, {"measurement": "IC50", "setting": "[7]", "result": 0.017, "unit": "µM"}, {"measurement": "Activity", "setting": "[23]", "result": 59.835, "unit": "%"}, {"measurement": "Activity", "setting": "[24]", "result": "Active"}, {"measurement": "IC50", "setting": "[25]", "result": "> 1", "unit": "µM"}, {"measurement": "Papp", "setting": "[8]", "result": 12.2, "unit": "×10⁻⁶ cm/s"}, {"measurement": "logD", "setting": "[9]", "result": 3.92}, {"measurement": "Activity", "setting": "[26]", "result": 0, "unit": "pg"}]}
